The record followed here is ChEMBL document CHEMBL5257059, “Pyridine-Based 1,2,4-Triazolo-Tethered Indole Conjugates Potentially Affecting TNKS and PI3K in Colorectal Cancer” (ACS Med Chem Lett, 2023).

Molecules are shown by their SMILES. The source made the active and inactive calls. The rule behind the calls is not given here.

The test system of assay [1] is HT-29. The experiment in a line: Induction of mitochondrial damage in human HT-29 cells assessed as increase in monomer formation at 4 uM incubated for 24 hrs by JC-1 staining based flow cytometry analysis. It is filed as functional, cell-based. Summed up:
(§1)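 HT-29 cells exposed 24 h to test agent at 1, 2 or 4 μM, then stained with JC-1. Flow cytometry scored the % of cells in JC-1 aggregate versus monomer populations. Treated groups were compared with untreated control by two-way ANOVA with Tukey's post hoc test.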
On the technique in general: In flow cytometry, cells or beads pass a laser one at a time.

Assay [2] has as its system HT-29. The experiment in a line: Inhibition of phosphorylated PI3K-p85 protein expression in human HT-29 cells at 4 uM incubated for 72 hrs by Western blot analysis. The assay is classed as functional, cell-based. (Immunoblotting shows a protein as a band on a membrane.)
Assay [3] has as its system HT-29. The experiment in a line: Inhibition of APC protein expression in human HT-29 cells at 4 uM incubated for 72 hrs by Western blot analysis. The assay is classed as functional, cell-based.
Assay [4] has as its system HT-29. The experiment in a line: Induction of cell cycle arrest in human HT-29 cells assessed as accumulation of cells at subG1 phase at 4 uM incubated for 24 hrs by RNase/PI staining based flow cytometry analysis (reference value: 1.798%). It is filed as functional.
For assay [5], the system named is HT-29. The experiment in a line: Induction of apoptosis in human HT29 cells assessed as increase in early apoptotic cells at 4 uM incubated for 24 hrs by annexin V/PI staining based flow cytometry analysis. The assay is classed as functional, cell-based. Summed up:
(§2)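 Annexin/PI double staining of HT-29 cells after 24 h exposure at 1, 2 or 4 μM. Flow cytometry gated early apoptotic, late apoptotic and necrotic populations, reported as % of cells. Comparison to untreated control used two-way ANOVA followed by Tukey's post hoc analysis.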

For assay [6], the system named is HT-29. The experiment in a line: Inhibition of AKT protein expression in human HT-29 cells at 4 uM incubated for 72 hrs by Western blot analysis. The assay is classed as functional, cell-based.
The subject of assay [7] is HT-29. The experiment in a line: Induction of ROS generation in human HT-29 cells at 4 uM by CM-H2DCFDA fluorescent probe based flow cytometry analysis (reference value: 0.528%). The assay is classed as functional.
The subject of assay [8] is HT-29. The experiment in a line: Inhibition of beta-catenin protein expression in human HT-29 cells at 4 uM incubated for 72 hrs by Western blot analysis. It is filed as functional, cell-based.
In assay [9] the test system is HT-29. The experiment in a line: Inhibition of AXIN-1 protein expression in human HT-29 cells at 4 uM incubated for 72 hrs by Western blot analysis. It is filed as functional, cell-based.
Assay [10] has as its system HT-29. The experiment in a line: Induction of cell cycle arrest in human HT-29 cells assessed as accumulation of cells at G0/G1 phase at 4 uM incubated for 24 hrs by RNase/PI staining based flow cytometry analysis (reference value: 50.206%). It is filed as functional.
Assay [11] concerns HT-29. The experiment in a line: Inhibition of AXIN-2 protein expression in human HT-29 cells at 4 uM incubated for 72 hrs by Western blot analysis. The assay is classed as functional, cell-based.
Assay [12] deals with HT-29. The experiment in a line: Induction of apoptosis in human HT29 cells assessed as increase in late apoptotic cells at 4 uM incubated for 24 hrs by annexin V/PI staining based flow cytometry analysis. The assay is classed as functional, cell-based. Summed up:
as §2

The test system of assay [13] is HT-29. The experiment in a line: Inhibition of GSK-3beta protein expression in human HT-29 cells at 4 uM incubated for 72 hrs by Western blot analysis. It is filed as functional, cell-based.
The test system of assay [14] is HT-29. The experiment in a line: Induction of mitochondrial damage in human HT-29 cells assessed as increase in monomer formation at 1 uM incubated for 24 hrs by JC-1 staining based flow cytometry analysis. The assay is classed as functional, cell-based. Summed up:
as §1

Assay [15] has as its system HT-29. The experiment in a line: Inhibition of pan-AKT protein expression in human HT-29 cells at 1 uM incubated for 72 hrs by Western blot analysis. It is filed as functional, cell-based.
For assay [16], the system named is HT-29. The experiment in a line: Inhibition of AXIN-2 protein expression in human HT-29 cells at 1 uM incubated for 72 hrs by Western blot analysis. It is filed as functional, cell-based.
In assay [17] the test system is HT-29. The experiment in a line: Induction of cell cycle arrest in human HT-29 cells assessed as accumulation of cells at G0/G1 phase at 1 uM incubated for 24 hrs by RNase/PI staining based flow cytometry analysis (reference value: 50.206%). It is filed as functional.
In assay [18] the test system is HT-29. The experiment in a line: Inhibition of APC protein expression in human HT-29 cells at 1 uM incubated for 72 hrs by Western blot analysis. The assay is classed as functional, cell-based.
For assay [19], the system named is HT-29. The experiment in a line: Induction of ROS generation in human HT-29 cells at 1 uM by CM-H2DCFDA fluorescent probe based flow cytometry analysis (reference value: 0.528%). It is filed as functional.
Assay [20] deals with HT-29. The experiment in a line: Inhibition of beta-catenin protein expression in human HT-29 cells at 1 uM incubated for 72 hrs by Western blot analysis. It is filed as functional, cell-based.
The subject of assay [21] is HT-29. The experiment in a line: Inhibition of GSK-3beta protein expression in human HT-29 cells at 1 uM incubated for 72 hrs by Western blot analysis. The assay is classed as functional, cell-based.
The test system of assay [22] is HT-29. The experiment in a line: Inhibition of AXIN-1 protein expression in human HT-29 cells at 1 uM incubated for 72 hrs by Western blot analysis. It is filed as functional, cell-based.
In assay [23] the target is 182 kDa tankyrase-1-binding protein (Homo sapiens) (UniProt Q9C0C2). The experiment in a line: Inhibition of TAB-182 phosphorylation in human HT-29 cells at 1 uM incubated for 72 hrs by Western blot analysis. The assay is classed as cell-based.
The target in assay [24] is Phosphatidylinositol 3-kinase regulatory subunit alpha (Homo sapiens) (UniProt P27986). The experiment in a line: Inhibition of PI3K-P85 phosphorylation in human HT-29 cells at 2 uM incubated for 72 hrs by Western blot analysis. It is filed as cell-based.
In assay [25] the test system is HT-29. The experiment in a line: Induction of ROS generation in human HT-29 cells at 2 uM by CM-H2DCFDA fluorescent probe based flow cytometry analysis (reference value: 0.528%). It is filed as functional.
Assay [26] concerns HT-29. The experiment in a line: Inhibition of beta-catenin protein expression in human HT-29 cells at 2 uM incubated for 72 hrs by Western blot analysis. It is filed as functional, cell-based.
Assay [27] deals with HT-29. The experiment in a line: Inhibition of AKT protein expression in human HT-29 cells at 2 uM incubated for 72 hrs by Western blot analysis. It is filed as functional, cell-based.
Assay [28] relates to HT-29. The experiment in a line: Inhibition of beta-actin protein expression in human HT-29 cells at 2 uM incubated for 72 hrs by Western blot analysis. It is filed as functional, cell-based.
Assay [29] relates to HT-29. The experiment in a line: Inhibition of pan-AKT protein expression in human HT-29 cells at 2 uM incubated for 72 hrs by Western blot analysis. It is filed as functional, cell-based.
In assay [30] the test system is HT-29. The experiment in a line: Inhibition of APC protein expression in human HT-29 cells at 2 uM incubated for 72 hrs by Western blot analysis. It is filed as functional, cell-based.
Assay [31] concerns HT-29. The experiment in a line: Induction of cell cycle arrest in human HT-29 cells assessed as accumulation of cells at G0/G1 phase at 2 uM incubated for 24 hrs by RNase/PI staining based flow cytometry analysis (reference value: 50.206%). The assay is classed as functional.
Assay [32] relates to HT-29. The experiment in a line: Inhibition of PI3K-p85 protein expression in human HT-29 cells at 2 uM incubated for 72 hrs by Western blot analysis. The assay is classed as functional, cell-based.
Assay [33] concerns HT-29. The experiment in a line: Induction of mitochondrial damage in human HT-29 cells assessed as increase in monomer formation at 2 uM incubated for 24 hrs by JC-1 staining based flow cytometry analysis. The assay is classed as functional, cell-based. Summed up:
as §1

Assay [34] deals with HT-29. The experiment in a line: Induction of cell cycle arrest in human HT-29 cells assessed as accumulation of cells at subG1 phase at 2 uM incubated for 24 hrs by RNase/PI staining based flow cytometry analysis (reference value: 1.798%). The assay is classed as functional.
Assay [35] has as its target Glycogen synthase kinase-3 beta (Homo sapiens) (UniProt P49841). The experiment in a line: Inhibition of GSK3beta phosphorylation in human HT-29 cells at 2 uM incubated for 72 hrs by Western blot analysis. The assay is classed as cell-based.
The test system of assay [36] is HT-29. The experiment in a line: Induction of apoptosis in human HT29 cells assessed as increase in late apoptotic cells at 2 uM incubated for 24 hrs by annexin V/PI staining based flow cytometry analysis. The assay is classed as functional, cell-based. Summed up: as §2

Sequence of Phosphatidylinositol 3-kinase regulatory subunit alpha (Homo sapiens) (P27986 whole entry): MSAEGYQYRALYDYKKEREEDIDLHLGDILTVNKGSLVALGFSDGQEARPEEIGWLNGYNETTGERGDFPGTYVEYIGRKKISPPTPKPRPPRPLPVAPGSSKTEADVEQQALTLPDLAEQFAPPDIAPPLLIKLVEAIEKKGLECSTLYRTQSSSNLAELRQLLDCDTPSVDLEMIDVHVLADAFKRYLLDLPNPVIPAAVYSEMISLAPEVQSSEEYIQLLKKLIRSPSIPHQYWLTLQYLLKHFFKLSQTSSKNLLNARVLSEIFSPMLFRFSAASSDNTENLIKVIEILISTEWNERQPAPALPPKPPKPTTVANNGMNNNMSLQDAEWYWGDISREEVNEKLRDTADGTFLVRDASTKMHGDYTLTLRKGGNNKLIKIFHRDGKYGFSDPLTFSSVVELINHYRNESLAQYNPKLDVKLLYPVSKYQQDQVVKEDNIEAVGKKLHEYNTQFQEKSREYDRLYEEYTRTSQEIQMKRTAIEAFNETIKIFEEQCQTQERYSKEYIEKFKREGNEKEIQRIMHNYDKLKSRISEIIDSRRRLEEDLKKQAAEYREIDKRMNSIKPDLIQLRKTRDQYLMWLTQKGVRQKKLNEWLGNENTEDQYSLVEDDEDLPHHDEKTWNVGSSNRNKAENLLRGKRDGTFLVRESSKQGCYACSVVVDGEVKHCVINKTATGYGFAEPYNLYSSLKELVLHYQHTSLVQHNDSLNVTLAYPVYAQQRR
Sequence of 182 kDa tankyrase-1-binding protein (Homo sapiens) (Q9C0C2 whole entry): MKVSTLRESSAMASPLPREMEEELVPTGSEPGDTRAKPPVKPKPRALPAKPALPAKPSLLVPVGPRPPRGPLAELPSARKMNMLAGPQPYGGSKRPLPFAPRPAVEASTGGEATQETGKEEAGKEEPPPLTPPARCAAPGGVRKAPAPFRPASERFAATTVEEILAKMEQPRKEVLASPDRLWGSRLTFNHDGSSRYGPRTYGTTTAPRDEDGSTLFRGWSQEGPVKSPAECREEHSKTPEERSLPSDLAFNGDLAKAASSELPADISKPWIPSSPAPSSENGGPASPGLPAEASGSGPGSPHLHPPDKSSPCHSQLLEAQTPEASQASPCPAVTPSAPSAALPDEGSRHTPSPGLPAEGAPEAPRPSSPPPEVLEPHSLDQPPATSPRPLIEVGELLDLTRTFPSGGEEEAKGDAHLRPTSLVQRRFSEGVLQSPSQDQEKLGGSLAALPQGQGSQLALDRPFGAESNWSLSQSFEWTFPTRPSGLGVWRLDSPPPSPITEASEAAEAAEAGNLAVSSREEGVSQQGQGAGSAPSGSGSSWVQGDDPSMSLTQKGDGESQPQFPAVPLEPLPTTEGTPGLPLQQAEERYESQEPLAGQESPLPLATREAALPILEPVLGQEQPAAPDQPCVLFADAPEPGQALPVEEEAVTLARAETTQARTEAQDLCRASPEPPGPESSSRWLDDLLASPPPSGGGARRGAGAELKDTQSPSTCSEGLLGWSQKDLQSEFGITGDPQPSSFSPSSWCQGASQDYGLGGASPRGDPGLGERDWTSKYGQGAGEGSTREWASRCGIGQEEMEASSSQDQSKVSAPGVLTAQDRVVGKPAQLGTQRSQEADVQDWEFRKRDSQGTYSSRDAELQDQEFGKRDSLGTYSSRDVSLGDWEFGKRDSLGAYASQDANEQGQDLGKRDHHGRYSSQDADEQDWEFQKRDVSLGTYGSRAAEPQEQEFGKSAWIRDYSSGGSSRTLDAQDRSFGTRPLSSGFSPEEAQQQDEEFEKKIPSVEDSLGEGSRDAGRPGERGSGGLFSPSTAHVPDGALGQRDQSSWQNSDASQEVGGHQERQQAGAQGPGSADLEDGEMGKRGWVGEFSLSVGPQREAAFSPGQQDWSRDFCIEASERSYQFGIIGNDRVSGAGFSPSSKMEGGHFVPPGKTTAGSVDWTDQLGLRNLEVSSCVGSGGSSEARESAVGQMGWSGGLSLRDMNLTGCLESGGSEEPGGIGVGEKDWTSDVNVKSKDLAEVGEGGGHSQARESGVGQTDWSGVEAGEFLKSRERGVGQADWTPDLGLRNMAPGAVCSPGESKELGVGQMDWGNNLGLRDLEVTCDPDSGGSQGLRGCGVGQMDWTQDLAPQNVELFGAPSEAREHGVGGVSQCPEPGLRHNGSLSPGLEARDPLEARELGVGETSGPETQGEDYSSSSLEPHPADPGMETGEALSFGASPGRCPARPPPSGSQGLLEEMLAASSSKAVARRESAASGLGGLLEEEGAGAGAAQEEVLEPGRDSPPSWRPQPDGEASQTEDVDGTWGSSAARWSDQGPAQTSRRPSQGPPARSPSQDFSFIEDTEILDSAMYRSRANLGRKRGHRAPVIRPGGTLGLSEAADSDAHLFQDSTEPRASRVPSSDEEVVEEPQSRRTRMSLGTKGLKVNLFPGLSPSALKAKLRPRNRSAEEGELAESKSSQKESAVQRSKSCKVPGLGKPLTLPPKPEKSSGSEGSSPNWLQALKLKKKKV
Sequence of Glycogen synthase kinase-3 beta (Homo sapiens) (P49841 whole entry, looked up): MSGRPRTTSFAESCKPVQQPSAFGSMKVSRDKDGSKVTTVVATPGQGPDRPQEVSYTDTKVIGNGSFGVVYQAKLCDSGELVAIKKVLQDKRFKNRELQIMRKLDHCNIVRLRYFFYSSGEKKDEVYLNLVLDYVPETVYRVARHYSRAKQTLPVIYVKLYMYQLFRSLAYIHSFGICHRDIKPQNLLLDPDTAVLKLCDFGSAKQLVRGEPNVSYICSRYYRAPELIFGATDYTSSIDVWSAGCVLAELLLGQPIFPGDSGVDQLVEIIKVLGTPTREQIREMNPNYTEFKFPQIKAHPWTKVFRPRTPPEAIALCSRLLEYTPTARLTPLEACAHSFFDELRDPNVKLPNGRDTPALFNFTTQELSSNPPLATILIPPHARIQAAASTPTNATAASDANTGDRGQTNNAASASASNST

For `COc1cccc(-n2c(SCCc3c[nH]c4ccccc34)nnc2-c2ccncc2)c1`, the outcome in the assay with HT-29 [1], in the assay on HT-29 [5] and in the assay on HT-29 [12] was Active. Besides, the inhibition entry with HT-29 [2], in the assay with HT-29 [3], in the assay with HT-29 [6], with HT-29 [8], in the assay with HT-29 [9] and with HT-29 [11] was “Active” in each case. The inhibition result in the assay on HT-29 [13] was “Active”. Also, the Activity in the assay on HT-29 [4] came out at 2.668%; in the assay with HT-29 [7], 2.467%; in the assay with HT-29 [10], 42.657%.
For `COc1ccc(-n2c(SCCc3c[nH]c4ccccc34)nnc2-c2ccncc2)cc1`, the result in the assay with HT-29 [14] was Active. The inhibition result with HT-29 [15], with HT-29 [16], in the assay on HT-29 [18], in the assay on HT-29 [20], in the assay on HT-29 [21] and in the assay on HT-29 [22] was “Active” in each case. The inhibition entry in assay [23] is “Active”. Further, the Activity in the assay on HT-29 [17] is given as 59.672%; in the assay with HT-29 [19], 15.334%.
With `Fc1ccccc1-n1c(SCCc2c[nH]c3ccccc23)nnc1-c1ccncc1`, the inhibition entry (in assay [24]; with HT-29 [26]; with HT-29 [27]; with HT-29 [28]; with HT-29 [29]; with HT-29 [30]) was “Active” each time. The inhibition result (in the assay on HT-29 [32]; in assay [35]) was “Active” in each case. For the same molecule, the Activity turned out to be 1.526% in the assay on HT-29 [25], 67.66% in the assay with HT-29 [31] and 0.854% in the assay with HT-29 [34]. Moreover, the outcome with HT-29 [33] and in the assay with HT-29 [36] was Active.
